{"source": "ChEMBL document CHEMBL4049456", "about": "“Identification of 4-(Aminomethyl)-6-(trifluoromethyl)-2-(phenoxy)pyridine Derivatives as Potent, Selective, and Orally Efficacious Inhibitors of the Copper-Dependent Amine Oxidase, Lysyl Oxidase-Like 2 (LOXL2)” (J Med Chem, 2017)", "key": {"[1]": {"target": "T1, Protein-lysine 6-oxidase (Homo sapiens, UniProt P28300)", "T1 sequence (P28300 whole entry)": "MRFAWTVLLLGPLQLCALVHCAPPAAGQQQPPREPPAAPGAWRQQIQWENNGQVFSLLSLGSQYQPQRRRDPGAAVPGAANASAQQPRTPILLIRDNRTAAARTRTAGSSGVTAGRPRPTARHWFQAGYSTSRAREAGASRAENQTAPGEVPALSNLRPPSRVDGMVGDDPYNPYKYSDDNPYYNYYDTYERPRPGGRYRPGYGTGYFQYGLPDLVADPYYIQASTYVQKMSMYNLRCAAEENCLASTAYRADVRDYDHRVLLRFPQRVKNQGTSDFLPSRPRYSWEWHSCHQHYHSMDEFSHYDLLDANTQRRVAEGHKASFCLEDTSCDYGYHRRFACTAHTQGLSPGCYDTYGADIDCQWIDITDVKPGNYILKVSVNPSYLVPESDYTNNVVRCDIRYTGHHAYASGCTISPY", "assay": "Inhibition of human LOX expressed in HEK cells assessed as reduction of H2O2 production from oxidative deamination of DAP preincubated for 2 hrs followed by substrate addition in presence of 0.1% BSA measured every 2 mins for 1 hr by amplex red reagent-based fluorescence assay", "format": "cell-based"}, "[2]": {"target": "T2, MAO-B (Homo sapiens, UniProt P27338)", "T2 sequence (P27338 whole entry)": "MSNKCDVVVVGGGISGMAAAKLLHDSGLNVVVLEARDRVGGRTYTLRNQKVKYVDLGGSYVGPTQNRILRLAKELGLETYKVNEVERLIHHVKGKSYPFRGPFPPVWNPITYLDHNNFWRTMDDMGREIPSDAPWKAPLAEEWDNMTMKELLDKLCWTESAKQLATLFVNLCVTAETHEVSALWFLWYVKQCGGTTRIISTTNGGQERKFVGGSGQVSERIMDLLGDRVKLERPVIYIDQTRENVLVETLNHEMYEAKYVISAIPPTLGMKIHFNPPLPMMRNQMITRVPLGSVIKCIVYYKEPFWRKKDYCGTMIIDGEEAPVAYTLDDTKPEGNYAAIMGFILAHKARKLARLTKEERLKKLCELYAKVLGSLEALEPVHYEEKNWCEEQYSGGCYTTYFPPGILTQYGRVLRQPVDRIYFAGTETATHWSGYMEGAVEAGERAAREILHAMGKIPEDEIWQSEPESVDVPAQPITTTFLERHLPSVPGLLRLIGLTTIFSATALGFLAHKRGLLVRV", "assay": "Inhibition of recombinant human MAO-B assessed as reduction of H2O2 production from oxidative deamination of benzylamine at 10 uM preincubated for 2 hrs followed by substrate addition", "conditions": "probe benzylamine", "method_in_brief": "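Purified recombinant human MAO-A (tyramine substrate) or MAO-B (benzylamine substrate) was preincubated with compound for 2 h. Percent inhibition was calculated against vehicle and enzyme-free controls.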"}, "[3]": {"target": "T3, Lysyl oxidase homolog 2 (Homo sapiens, UniProt Q9Y4K0)", "T3 sequence (Q9Y4K0 whole entry)": "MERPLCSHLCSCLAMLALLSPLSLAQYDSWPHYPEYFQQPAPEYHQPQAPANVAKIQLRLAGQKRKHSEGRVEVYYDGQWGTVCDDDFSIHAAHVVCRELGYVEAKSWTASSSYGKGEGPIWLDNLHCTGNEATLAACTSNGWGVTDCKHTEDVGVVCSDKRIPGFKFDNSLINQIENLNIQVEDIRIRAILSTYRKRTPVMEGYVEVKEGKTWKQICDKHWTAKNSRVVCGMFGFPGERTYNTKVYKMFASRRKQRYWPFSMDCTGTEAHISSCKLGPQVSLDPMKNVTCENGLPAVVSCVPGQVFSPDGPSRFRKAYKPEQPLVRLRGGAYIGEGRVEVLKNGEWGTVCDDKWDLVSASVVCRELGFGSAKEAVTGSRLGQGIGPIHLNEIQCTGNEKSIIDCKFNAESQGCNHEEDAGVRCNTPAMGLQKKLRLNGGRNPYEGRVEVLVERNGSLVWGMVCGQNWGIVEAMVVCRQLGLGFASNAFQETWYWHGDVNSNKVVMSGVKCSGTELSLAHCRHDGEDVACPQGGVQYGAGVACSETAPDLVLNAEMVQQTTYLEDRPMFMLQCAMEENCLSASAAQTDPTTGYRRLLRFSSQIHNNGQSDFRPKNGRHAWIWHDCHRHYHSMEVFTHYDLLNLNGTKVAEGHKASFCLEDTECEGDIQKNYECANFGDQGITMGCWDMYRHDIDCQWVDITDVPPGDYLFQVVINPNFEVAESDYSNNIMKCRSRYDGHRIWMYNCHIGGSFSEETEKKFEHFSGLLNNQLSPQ", "assay": "Inhibition of human LOXL2 expressed in CHO cells assessed as reduction of H2O2 production from oxidative deamination of DAP preincubated for 2 hrs followed by substrate addition in presence of 0.1% BSA measured every 2 mins for 1 hr by amplex red reagent-based fluorescence assay", "format": "cell-based"}, "[4]": {"target": "T4, Amine oxidase [copper-containing] 3 (Homo sapiens) (UniProt Q16853)", "T4 sequence (whole entry)": "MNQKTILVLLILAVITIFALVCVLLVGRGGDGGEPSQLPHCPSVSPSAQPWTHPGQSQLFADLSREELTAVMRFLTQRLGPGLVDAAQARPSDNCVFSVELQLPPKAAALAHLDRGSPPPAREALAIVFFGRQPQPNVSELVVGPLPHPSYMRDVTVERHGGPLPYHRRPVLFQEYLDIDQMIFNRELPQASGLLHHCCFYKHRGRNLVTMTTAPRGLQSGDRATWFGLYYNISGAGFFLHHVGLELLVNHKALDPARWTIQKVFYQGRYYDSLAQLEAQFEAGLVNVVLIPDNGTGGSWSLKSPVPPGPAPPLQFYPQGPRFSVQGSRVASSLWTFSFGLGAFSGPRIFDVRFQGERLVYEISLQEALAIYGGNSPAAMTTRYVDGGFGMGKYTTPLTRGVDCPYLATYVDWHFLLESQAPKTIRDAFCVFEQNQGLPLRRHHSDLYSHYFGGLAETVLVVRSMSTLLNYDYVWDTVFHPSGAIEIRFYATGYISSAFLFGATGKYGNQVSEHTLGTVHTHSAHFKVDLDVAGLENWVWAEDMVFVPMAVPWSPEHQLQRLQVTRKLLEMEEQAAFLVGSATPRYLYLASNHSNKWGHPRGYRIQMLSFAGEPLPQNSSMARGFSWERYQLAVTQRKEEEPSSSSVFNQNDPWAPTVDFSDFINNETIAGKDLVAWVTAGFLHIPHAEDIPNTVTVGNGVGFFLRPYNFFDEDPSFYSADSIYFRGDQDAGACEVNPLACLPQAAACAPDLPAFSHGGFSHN", "assay": "Inhibition of SSAO in human plasma assessed as reduction of H2O2 production from oxidative deamination of benzylamine at 10 uM preincubated for 2 hrs followed by substrate addition measured every 2 mins for 1 hr by amplex red reagent-based fluorescence assay relative to control", "method_in_brief": "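Endogenous SSAO in human plasma was the enzyme source and benzylamine the substrate. After a 2 h preincubation with compound, percent inhibition was calculated relative to a vehicle control and to a control containing 1 μM of the known SSAO inhibitor PXS-4681A.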"}}}
{"smiles": "Cl.NCc1cc(Oc2cccc(C(=O)N3C[C@@H](O)[C@H](F)C3)c2)nc(C(F)(F)F)c1", "note": "(racemic)", "values": [{"measurement": "IC50", "setting": "[1]", "result": 35, "unit": "µM"}, {"measurement": "inhibition at 2 h, 10 µM", "setting": "[2]", "result": "< 10", "unit": "%"}, {"measurement": "IC50", "setting": "[3]", "result": 0.1, "unit": "µM"}, {"measurement": "inhibition", "setting": "[4]", "result": 16, "unit": "%"}]}
